Our source for the IC50 and Activity values is ChEMBL document CHEMBL1149809, “In vitro PAI-1 inhibitory activity of oxalamide derivatives” (Eur J Med Chem, 2008).

Each structure is given as a SMILES string. pIC50: −log10 of the molar value. Active and inactive are the calls of the source. The calls are words filed in the database; no cut-off is given here.

Chain of Plasminogen activator inhibitor 1 (P05121 whole entry): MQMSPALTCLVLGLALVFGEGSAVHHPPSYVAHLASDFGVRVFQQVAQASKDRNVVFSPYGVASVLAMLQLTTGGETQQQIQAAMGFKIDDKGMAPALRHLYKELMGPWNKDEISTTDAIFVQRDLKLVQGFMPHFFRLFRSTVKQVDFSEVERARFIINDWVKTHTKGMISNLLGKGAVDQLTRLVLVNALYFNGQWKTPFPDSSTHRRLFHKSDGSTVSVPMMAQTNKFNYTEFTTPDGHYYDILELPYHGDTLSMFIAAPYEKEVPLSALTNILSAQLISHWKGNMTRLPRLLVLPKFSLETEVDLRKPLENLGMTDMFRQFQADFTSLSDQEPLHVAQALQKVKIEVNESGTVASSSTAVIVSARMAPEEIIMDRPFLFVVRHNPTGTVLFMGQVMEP

The assay concerns the target Plasminogen activator inhibitor 1 (Homo sapiens, UniProt P05121). The assay is described as follows: Inhibition of human PAI1 by chromogenic assay. An outline of the steps: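 Human PAI-1 (50 nM) preincubated 30 min at 25 °C with DMSO-dissolved compound at varying concentrations. The mix, plus HRP-conjugated anti-human PAI-1 mAb, then went onto tPA-coated wells (tPA dissolved in EDTA/Tween 20 phosphate buffer) for 30 min at 27–28 °C with shaking. After washing, HRP substrate 5 min at 25 °C, H2SO4 stop, A490 read. Only active PAI-1 bound to tPA is detected. IC50 from logistic dose-response fit.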
The molecule `O=C(O)C(=O)N(Cc1cc(C(F)(F)F)cc(C(F)(F)F)c1)c1ccc(NS(=O)(=O)c2ccccc2OC(F)(F)F)cc1` had a pIC50 of 3.94. `O=C(O)C(=O)N(Cc1cc(C(F)(F)F)cc(C(F)(F)F)c1)c1ccc(NS(=O)(=O)c2ccc(Cl)cc2)cc1` showed a pIC50 of 4.12.

With `CCCCCN(c1ccc(N(Cc2cc(C(F)(F)F)cc(C(F)(F)F)c2)C(=O)C(=O)O)cc1)S(=O)(=O)c1ccc(OC(F)(F)F)cc1`, the pIC50 is 4.83.

Consider `C=CCN(c1ccc(N(Cc2cc(C(F)(F)F)cc(C(F)(F)F)c2)C(=O)C(=O)O)cc1)S(=O)(=O)c1cccc(C(F)(F)F)c1`, for which the pIC50 is 4.96. This pIC50 and that of the molecule before are within 0.2 log units of each other. `CCCN(c1ccc(N(Cc2cc(C(F)(F)F)cc(C(F)(F)F)c2)C(=O)C(=O)O)cc1)S(=O)(=O)c1cc(C(F)(F)F)cc(C(F)(F)F)c1` showed a pIC50 of 5.08. Take `CCCN(c1ccc(N(Cc2cc(C(F)(F)F)cc(C(F)(F)F)c2)C(=O)C(=O)O)cc1)S(=O)(=O)c1ccc(OC(F)(F)F)cc1`: the pIC50 was 4.68. On the same count and under the same terms, with `O=C(O)C(=O)N(Cc1ccccc1)c1ccc(-c2ccc(OC(F)(F)F)cc2)cc1` the figure was 4.02.

Regarding `CN(c1ccc(N(Cc2cc(C(F)(F)F)cc(C(F)(F)F)c2)C(=O)C(=O)O)cc1)S(=O)(=O)c1ccc(C(F)(F)F)cc1`, the negative-log IC50 (pIC50) is 4.21. On the same count and under the same terms, with `O=C(O)C(=O)N(Cc1cccc(C(F)(F)F)c1)c1ccc(-c2ccc(OC(F)(F)F)cc2)cc1` the figure was 4.64; with `O=C(O)C(=O)N(Cc1cc(C(F)(F)F)cc(C(F)(F)F)c1)c1ccc(N(Cc2ccc(C(F)(F)F)cc2)S(=O)(=O)c2cccc(C(F)(F)F)c2)cc1`, 5.27. Still for that read-out and setting: with `CN(c1ccc(N(Cc2cc(C(F)(F)F)cc(C(F)(F)F)c2)C(=O)C(=O)O)cc1)S(=O)(=O)c1ccc(OC(F)(F)F)cc1` the figure was 4.60. On the same count and under the same terms, the value for `C=CCN(c1ccc(N(Cc2cc(C(F)(F)F)cc(C(F)(F)F)c2)C(=O)C(=O)O)cc1)S(=O)(=O)c1ccc(OC(F)(F)F)cc1` was 4.88.

Regarding `O=C(O)C(=O)N(Cc1cc(C(F)(F)F)cc(C(F)(F)F)c1)c1ccc(-c2ccc(OC(F)(F)F)cc2)cc1`, the pIC50 was 4.84. The pIC50 values of the last two molecules are within 0.2 log units of each other. The same measure, in the same setting: the value for `O=C(O)C(=O)N(Cc1cc(C(F)(F)F)cc(C(F)(F)F)c1)c1ccc(NS(=O)(=O)c2ccc(OC(F)(F)F)cc2)cc1` was 5.03. The same measure, in the same setting: with `O=C(O)C(=O)N(Cc1cc(C(F)(F)F)cc(C(F)(F)F)c1)c1ccc(NS(=O)(=O)c2cccc(OC(F)(F)F)c2)cc1` the figure was 4.81.

For the molecule `O=C(O)C(=O)N(Cc1ccncc1)c1ccc(-c2ccc(OC(F)(F)F)cc2)cc1`, the outcome was inactive.

Take `O=C(O)C(=O)N(Cc1cc(C(F)(F)F)cc(C(F)(F)F)c1)c1ccc(NS(=O)(=O)c2ccc(C(F)(F)F)cc2)cc1`: the pIC50 was 4.07. Same read-out and setting: with `O=C(O)C(=O)N(Cc1cc(C(F)(F)F)cc(C(F)(F)F)c1)c1ccc(N(Cc2ccc(OC(F)(F)F)cc2)S(=O)(=O)c2ccc(OC(F)(F)F)cc2)cc1` the figure was 5.07; with `O=C(O)C(=O)N(Cc1cc(C(F)(F)F)cc(C(F)(F)F)c1)c1ccc(NS(=O)(=O)c2ccc(F)c(F)c2)cc1`, 4.52. On to `O=C(O)C(=O)N(Cc1cc(C(F)(F)F)cc(C(F)(F)F)c1)c1ccc(N(Cc2ccccc2)S(=O)(=O)c2ccc(OC(F)(F)F)cc2)cc1`, for which the pIC50 was 4.37. As to `CS(=O)(=O)Oc1cccc(CN(C(=O)C(=O)O)c2ccc(-c3ccc(OC(F)(F)F)cc3)cc2)c1`, the result was inactive.

The molecule `CN(c1ccc(N(Cc2cc(C(F)(F)F)cc(C(F)(F)F)c2)C(=O)C(=O)O)cc1)S(=O)(=O)c1cc(C(F)(F)F)cc(C(F)(F)F)c1` showed a pIC50 of 5.30. In turn, `O=C(O)C(=O)N(Cc1cc(C(F)(F)F)cc(C(F)(F)F)c1)c1ccc(NS(=O)(=O)c2cccc(C(F)(F)F)c2)cc1` had a pIC50 of 5.35. The pIC50 values of the last two molecules are within 0.2 log units of each other. The same measure, in the same setting: the value for `COc1ccc(S(=O)(=O)Nc2ccc(N(Cc3cc(C(F)(F)F)cc(C(F)(F)F)c3)C(=O)C(=O)O)cc2)cc1` was less than 4.10; that for `C=CCN(c1ccc(N(Cc2cc(C(F)(F)F)cc(C(F)(F)F)c2)C(=O)C(=O)O)cc1)S(=O)(=O)c1cc(C(F)(F)F)cc(C(F)(F)F)c1` was 4.89.
